Assay outcomes from PubChem.
CSN inh: CSN deneddylation inhibition; Purified CSN, SCF-Nedd8-OG deneddylation, fluorescence polarization; inhibition, % at 12.5 µM; 360,000 compounds, 0.38% hits;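 active = pattern-corrected inhibition above about 35%, with an unprinted fluorescence ratio check between 0.5 and 1.5, limit read from the data, passing the limit was not always enough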;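 also: 0% = enzyme with substrate and 100% = substrate without enzyme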
Target sequence (Q92905 whole entry, looked up, one chain of several): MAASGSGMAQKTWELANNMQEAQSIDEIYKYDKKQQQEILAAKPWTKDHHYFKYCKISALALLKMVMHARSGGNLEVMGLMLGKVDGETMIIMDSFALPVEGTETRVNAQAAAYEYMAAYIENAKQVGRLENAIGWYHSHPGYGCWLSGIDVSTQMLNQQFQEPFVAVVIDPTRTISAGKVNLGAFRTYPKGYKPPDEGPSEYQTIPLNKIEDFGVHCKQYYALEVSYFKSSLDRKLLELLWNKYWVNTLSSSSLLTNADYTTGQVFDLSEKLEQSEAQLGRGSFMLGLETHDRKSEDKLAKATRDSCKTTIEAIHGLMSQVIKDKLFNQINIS
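Assay system: HEK293T-derived human Csn5 enzyme; quantity: 0.24 nM enzyme; medium: Tris/NaCl/DTT buffer, pH 7.5; also added: substrate SCFSkp2-Nedd8OG, 10 nM; doses: 12.5 µM compound; schedule: 90 min reaction at room temperature; signal: FP; read-out: % inhibition of substrate cleavage by Csn5; benchmarks: substrate-only high control, full reaction low control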
Rpn11 inh: inhibitors of human proteasome Rpn11; inhibition, % at 20 µM; 360,000 compounds, 0.59% hits; O00487; human 26S proteasome, Ub4-pepOG fluorescence polarization; 20S core pre-blocked with epoxomicin;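 active = inhibition at 20 µM, scaled to each plate's controls, above about 33%, limit read from the data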
Target sequence (O00487 whole entry, looked up): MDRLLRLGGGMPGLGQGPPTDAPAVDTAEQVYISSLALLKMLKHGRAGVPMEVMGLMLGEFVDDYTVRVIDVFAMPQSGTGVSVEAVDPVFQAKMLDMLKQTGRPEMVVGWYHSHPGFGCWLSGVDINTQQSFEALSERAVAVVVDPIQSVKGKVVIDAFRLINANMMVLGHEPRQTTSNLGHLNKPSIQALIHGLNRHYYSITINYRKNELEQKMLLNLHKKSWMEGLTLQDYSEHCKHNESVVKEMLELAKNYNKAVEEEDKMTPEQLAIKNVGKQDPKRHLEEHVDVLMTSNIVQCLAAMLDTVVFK
SUMO1 PPI mod: alters human SUMO1 binding to SIM partners. P63165. SUMO1 binding to a labelled peptide, TR-FRET, 1 h. inhibition, % at 20 µM. 360,000 compounds, 0.33% hits. AID 602429; in the data active = inhibition above about 37%
DNMT1 inh: inhibitors of human DNMT1. P26358. DNMT1 molecular beacon, Hinp1I cleavage, fluorescence. inhibition (reported as % activation of signal), % at 10 µM. 360,000 compounds, 0.83% hits. AID 588458; in the data active = inhibition above about 50%
MT1-MMP act inh: inhibitors of human MT1-MMP activation. P50281. HT1080 RFP-PRO-GFP cells, GFP/RFP ratio fluorescence, overnight; percent of plate control window, DMSO zero. GFP/RFP ratio change, % at 20 µM. 360,000 compounds, 0.061% hits;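 active = GFP/RFP ratio change of at least 30% with cell ATP level not reduced by more than half and red fluorescence within 50% of control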
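Compound: 20 µM single dose, 1% DMSO / System: HT1080 RFP-PRO-GFP cells / Controls: DMSO and RFP-L50D-GFP cell wells / Read-out basis: GFP/RFP fluorescence ratio / Schedule: overnight compound exposure at 37 °C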
SKN-1 block: inhibitors of C. elegans SKN-1 | C. elegans VP596 Pgst-4::GFP/RFP ratio, acrylamide-induced, 24 h | inhibition, % at 21.8 µM | 360,000 compounds, 0.49% hits | AID 624304;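 active = interference check ratio from 0.5 to 1.5 plus GFP to RFP signal ratio inhibition reaching or exceeding a fixed threshold, cut at about 30% in these data, passing the limit was not always enough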
Rpn11 confirm: Rpn11 inhibition confirmation, single concentration; purified human 26S proteasome, Ub4-pepOG fluorescence polarization; proteasome pretreated with epoxomicin; inhibition, % at 20 µM; AID 602318; shares compounds with Rpn11 inh; 1,900 compounds, 29% hits
MMP-2 counter: MMP-2 (human) inhibition counter-screen. shares compounds with Rpn11 inh. recombinant MMP-2, FRET peptide cleavage fluorescence. inhibition, % at 20 µM. 1,900 compounds, 4% hits. AID 602330;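 also: human MMP-2 activated beforehand with APMA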
Thrombin inh: blocks bovine thrombin, flagging nonselective RPN11 hits; AID 602333; bovine thrombin cleavage of Ub4-pepOG, fluorescence polarization; shares compounds with Rpn11 inh; inhibition, % at 20 µM; 1,900 compounds, 13% hits;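 active = mean inhibition at least 40% at 20 µM, or signal 3 deviations below plate average, so some actives read negative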;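 also: plate controls were thrombin with DMSO for no effect and buffer wells lacking thrombin for full effect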
* hit, by the source's call; . = not tested or not shown; + = active, no number. An excerpt weighted towards active compounds, which were near 2.3% of everything screened. Rule as the data show it, unless noted: active = inhibition above about 40%; inactive = the rest.

SMILES | CSN inh | Rpn11 inh | SUMO1 PPI mod | DNMT1 inh | MT1-MMP act inh | SKN-1 block | Rpn11 confirm | MMP-2 counter | Thrombin inh
Cc1c(OCC(N)=O)ccc2c(-c3ccccc3)cc(=O)oc12 | 2 | 58* | 0 | -1 | 3 | 2 | 47* | -25 | 3
Cc1cc(SCc2ccc(Cl)cc2Cl)nc(=O)[nH]1 | 10 | 52* | 3 | 44 | -7 | 8 | 37 | -9 | 30
Cc1[nH]n(-c2nc(-c3ccc(Cl)cc3)cs2)c(=O)c1N=Nc1ccc(O)cc1 | -9 | 42* | -18 | -8 | 9 | 3 | -5 | -24 | -3
CCOc1ccc(N2C(=O)S/C(=C\c3ccc(O)c(OCC)c3)C2=O)cc1 | 2 | 47* | -2 | -4 | -10 | 13 | 9 | 26 | -1
CC(C)CNc1ncnc2c1ncn2[C@H]1CN(Cc2ccc3c(c2)OCO3)C[C@@H](CO)O1 | -5 | 2 | -8 | 6 | 1 | 7 | . | . | .
CNC(=O)/C(C#N)=C/c1c(N2CCN(c3ccc(OC)cc3)CC2)nc2c(C)cccn2c1=O | 3 | 56* | -26 | 0 | 3 | 8 | -17 | -57 | 9
CCOC(=O)N(C)c1c(CC)nc2c(OCc3ccc(Cl)cc3)cccn12 | 5 | 6 | -4 | -5 | -10 | 1 | . | . | .
N#Cc1ccc(-c2ccc(OCC(=O)NCC(=O)Nc3ccc(F)c(F)c3F)cc2)cc1 | 7 | 144* | 0 | 24 | . | 1 | 97* | -30 | -5
Cc1cc(C)cc(CC(=O)N2CCC2(C)C(=O)NS(=O)(=O)c2ccc(Br)cc2)c1 (stereo not drawn) | 0 | -2 | 5 | -5 | 1 | 4 | . | . | .
CC(C)(C)N1C(=O)c2ccccc2NC(=O)C1C(=O)Nc1ccc2c(c1)OCCO2 (stereo not drawn) | 0 | . | 0 | . | 4 | 4 | . | . | .
CCOc1ccc(CCNC(=O)C2CC=CCC2C(=O)OC(C)C)cc1OCC (stereo not drawn) | -2 | -3 | 2 | -1 | -1 | 3 | . | . | .
Cc1ccc(CNC(=O)c2ccc(Cn3nc(C)cc3C)o2)cc1 | 3 | -3 | -7 | 0 | 4 | 16 | . | . | .
COc1ccc(OCCNC(=O)c2ccc(C)cc2)cc1 | 3 | 40* | 1 | 0 | 4 | 8 | -16 | 3 | -26
CCc1ccc(OCC(=O)NNC(=O)c2cc(S(=O)(=O)N(C)C)ccc2N2CCCC2)cc1 | 3 | 44* | 2 | -6 | 11 | 4 | 56* | 17 | 3
Cc1cc(N2CCCC2)c(F)cc1/C=C\[N+](=O)[O-] | 31 | 64* | 7 | 7 | -6 | -2 | 60* | -53 | 22
COCCn1cc(C(=O)c2cc(Br)ccc2O)cc(C#N)c1=O | -8 | 94* | 1 | -8 | -4 | 20 | 8 | 21 | 4
Cc1ccc(S(=O)(=O)N2C[C@H]3N(C(=O)OC(C)C)N(C(=O)OC(C)C)C[C@H](OC(=O)NCC4CCCCC4)[C@@]3(O)C2)cc1 | -1 | 8 | 4 | -6 | -26 | 17 | . | . | .
COc1ccccc1NC(=O)C1=C(C)NC(=O)NC1c1ccccc1[N+](=O)[O-] (stereo not drawn) | 5 | 52* | 5 | -2 | -8 | 9 | -2 | -25 | -23
O=[N+]([O-])c1ccc(C=NNC(=S)Nc2ccc(F)cc2)cc1 | -4 | 3 | -10 | 14 | 7 | 3 | . | . | .
CCOC(=O)c1cc(-c2ccccc2)sc1NC(=O)C(C)N1C(=O)NC(C)(c2ccc(Cl)cc2)C1=O (stereo not drawn) | 6 | 120* | 2 | -8 | -9 | 18 | 13 | 11 | 4
O=CNc1cc(-c2ccoc2)cn2c(-c3ccc(F)cc3)cnc12 | 21 | 34 | 3 | 0 | -11 | 3 | . | . | .
CCOC(=O)Cc1csc(NC(=O)c2ccc(Cl)nc2)n1 | 6 | 36* | 21 | -1 | 3 | 11 | 21 | -33 | -1
O=NN(CC(=O)NN=CC=Cc1ccccc1)CC(=O)NN=CC=Cc1ccccc1 | 7 | 72* | -2 | 2 | 5 | 1 | 21 | -7 | -31
COc1cc(/C=C2/C(=N)N3C(=NC2=O)SN=C3S(C)(=O)=O)ccc1OC(=O)c1ccco1 | 31 | 69* | -7 | 9 | -53 | 6 | 67* | 13 | 39
CCS(=O)(=O)C1=NSC2=NC(=O)/C(=C\c3ccc(OC(=O)c4ccco4)c(OC)c3)C(=N)N21 | 31 | 118* | -14 | 11 | -34 | 6 | 36 | -4 | 34
SMILES | CSN inh | Rpn11 inh | SUMO1 PPI mod | DNMT1 inh | MT1-MMP act inh | SKN-1 block | Rpn11 confirm | MMP-2 counter | Thrombin inh
CCCN1CCc2c(sc(NC(=O)c3ccc(S(=O)(=O)N4CCCC4)cc3)c2C(N)=O)C1 | 15 | 47* | -9 | -3 | -39 | 14 | 22 | -7 | 11
Cc1ccc(Nc2nc(N)nc(CSc3nncn3C)n2)cc1 | -5 | 2 | 8 | 2 | 2 | -8 | . | . | .
O=C(NCc1ccco1)c1cccc(N2CCCC2=O)c1 | 3 | + | 2 | -1 | 13 | 10 | -13 | -35 | -14
CC1CCCN(c2ccc([N+](=O)[O-])s2)C1 (stereo not drawn) | 19 | 53* | -54 | -4 | 14 | 25 | 39 | -38 | 30
Cc1nn(CC(=O)c2ccc(Cl)s2)c(C)c1[N+](=O)[O-] | -4 | 44* | -5 | -6 | -4 | -3 | 19 | 6 | 17
CC(NS(=O)(=O)c1ccc(OCC(=O)N2CCOCC2)cc1)c1ccccc1 (stereo not drawn) | -5 | 1 | -5 | 0 | -2 | -6 | . | . | .
Cn1c(N)c(C(=O)COC(=O)c2cc(-c3ccccc3)nc3ccccc23)c(=O)n(Cc2ccccc2)c1=O | -1 | 45* | -26 | -11 | -7 | 18 | 33 | 2 | 20
C=CCC1NS(=O)(=O)OCC1NC(=O)OCC(Cl)(Cl)Cl (stereo not drawn) | -4 | 2 | -1 | 4 | 0 | 3 | . | . | .
CCCC(=O)NC1=C(Cl)C(=O)c2ccccc2C1=O | 10 | 4 | -23 | 27 | -40 | -3 | . | . | .
O=C(CCN1C(=O)/C(=C\C=C\c2ccccc2)SC1=S)Nc1ccc(C(=O)O)cc1 | 17 | 16 | 0 | 17 | -3 | 4 | . | . | .
